Broadly, the Ki is the dissociation constant of the complex between target and ligand, obtained from inhibition or displacement. What is called EC50 is the concentration that produces a half-maximal response.

Active and inactive are the calls of the source.

Test [1] addresses Neuronal acetylcholine receptor; alpha4/beta2 (Homo sapiens, UniProt P17787+P43681). The experiment in a line: Compound was evaluated for its ability to displace [3H]cytisine from K177 cells expressing human Nicotinic acetylcholine receptor alpha4-beta2. Format: cell-based. The gist of the method: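 Displacement of [3H]cytisine from K177 cells expressing human α4β2 nAChRs. Ki values are means ± SEM, n ≥ 3.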

For test [2], the species on record is Mus musculus. Briefly: Compound was evaluated for the analgesic activity by mouse hotplate assay at the doses of 0.62 and 6.2; No significant effect observed at the doses tested. The class given is functional, organism-based.
The target in test [3] is Acetylcholine receptor subunit alpha (Torpedo californica, UniProt P02710). The experiment in a line: Compound was evaluated for its ability to displace [125 I]alpha-bungarotoxin (alpha-BgT) from torpedo alpha1-beta1-[…] electroplax. The gist of the method: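 Displacement of [125I]-α-bungarotoxin from Torpedo electroplax membranes (α1β1γδ). Ki values are means ± SEM, n ≥ 3.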
Acetylcholine receptor subunit alpha, sequence (P02710 whole entry): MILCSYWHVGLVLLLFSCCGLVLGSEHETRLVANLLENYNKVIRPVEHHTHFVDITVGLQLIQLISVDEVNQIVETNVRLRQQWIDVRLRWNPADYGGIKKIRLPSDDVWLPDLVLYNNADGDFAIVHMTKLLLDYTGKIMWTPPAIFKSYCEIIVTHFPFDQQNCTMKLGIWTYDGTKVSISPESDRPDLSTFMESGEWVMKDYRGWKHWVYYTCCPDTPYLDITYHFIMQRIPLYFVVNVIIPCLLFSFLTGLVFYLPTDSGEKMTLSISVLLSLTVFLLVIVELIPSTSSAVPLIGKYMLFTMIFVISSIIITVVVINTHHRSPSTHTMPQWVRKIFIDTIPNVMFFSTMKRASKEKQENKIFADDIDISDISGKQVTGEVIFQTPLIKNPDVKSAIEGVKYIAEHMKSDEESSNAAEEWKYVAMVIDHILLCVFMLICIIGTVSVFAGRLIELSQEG

Another test concerns K177 cell line. The experiment in a line: Compound was evaluated for functional activation to [86Rb+] efflux from human K177 cells expressing recombinant alpha4-beta2 receptors. Format: cell-based. An outline of the steps:
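86Rb+ efflux measured from K177 cells expressing recombinant human α4β2 receptors. Intrinsic activity is given as percent of the maximal response to 100 μM (S)-nicotine. Values are means ± SEM, n ≥ 3.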

Test [4] deals with T1, Neuronal acetylcholine receptor subunit alpha-3 (Homo sapiens, UniProt P32297). The experiment in a line: Intrinsic activity against human sympathetic ganglionic type nAChRs in IMR-32 cells containing alpha-3 subtype. Format: functional, cell-based. An outline of the steps: (§1)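 86Rb+ efflux measured in the human neuroblastoma line IMR-32 (ganglionic-like, α3-containing nAChRs). Intrinsic activity is the maximum response as percent of the response to 100 μM (S)-nicotine. Values are means ± SEM, n ≥ 3.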
T1 sequence (P32297 whole entry): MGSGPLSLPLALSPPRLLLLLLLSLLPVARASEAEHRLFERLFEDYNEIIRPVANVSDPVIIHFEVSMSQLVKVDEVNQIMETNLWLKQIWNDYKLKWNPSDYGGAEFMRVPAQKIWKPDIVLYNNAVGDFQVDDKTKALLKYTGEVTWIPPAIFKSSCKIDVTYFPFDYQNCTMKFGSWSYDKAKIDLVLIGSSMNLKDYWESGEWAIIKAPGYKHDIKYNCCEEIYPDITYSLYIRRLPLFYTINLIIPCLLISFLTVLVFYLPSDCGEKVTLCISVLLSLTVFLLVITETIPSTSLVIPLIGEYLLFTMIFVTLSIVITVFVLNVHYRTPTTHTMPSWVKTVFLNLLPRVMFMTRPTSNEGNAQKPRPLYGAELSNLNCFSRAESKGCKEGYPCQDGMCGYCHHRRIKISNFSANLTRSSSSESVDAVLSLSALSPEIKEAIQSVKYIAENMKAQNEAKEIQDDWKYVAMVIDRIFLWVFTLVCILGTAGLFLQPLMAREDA

The target in test [5] is T1, Neuronal acetylcholine receptor subunit alpha-3. Briefly: Functional activation of human sympathetic ganglionic type nAChRs in IMR-32 cells containing alpha-3 subtype. Format: cell-based. The gist of the method: as §1
Test [6] has as its target Neuronal acetylcholine receptor. Briefly: Compound was evaluated for its ability to displace [3H]-cytisine binding from high-affinity Nicotinic acetylcholine receptor in rat brain (principally the alpha4-beta2 nAChR subtype). The class given is tissue-based. The gist of the method:
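Displacement of [3H]cytisine from rat whole-brain membranes, principally α4β2 sites.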

Test [7] can be described thus: Compound was evaluated for functional activation to [86Rb+] efflux From human medulloblastoma cell line TE671 expressing recombinant alpha-1-beta-1-gamma delta receptors. To be noted: TE-671. An outline of the steps:
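86Rb+ efflux measured from the human medulloblastoma line TE671. Intrinsic activity is given as percent of the maximal response to 1 mM (S)-nicotine. Values are means ± SEM, n ≥ 3.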

The species entered for test [8] is Mus musculus. The experiment in a line: Compound was evaluated for the analgesic activity by mouse hotplate assay at the doses of 0.062 and 0.62. The class given is functional.
For test [9], the target named is T2, Neuronal acetylcholine receptor subunit alpha-7 (Homo sapiens, UniProt P36544). Briefly: Compound was evaluated for functional activation from channel currents at human Nicotinic acetylcholine receptor alpha-7 expressed in oocytes. Format: cell-based, Oocyte.
T2 sequence (P36544 whole entry): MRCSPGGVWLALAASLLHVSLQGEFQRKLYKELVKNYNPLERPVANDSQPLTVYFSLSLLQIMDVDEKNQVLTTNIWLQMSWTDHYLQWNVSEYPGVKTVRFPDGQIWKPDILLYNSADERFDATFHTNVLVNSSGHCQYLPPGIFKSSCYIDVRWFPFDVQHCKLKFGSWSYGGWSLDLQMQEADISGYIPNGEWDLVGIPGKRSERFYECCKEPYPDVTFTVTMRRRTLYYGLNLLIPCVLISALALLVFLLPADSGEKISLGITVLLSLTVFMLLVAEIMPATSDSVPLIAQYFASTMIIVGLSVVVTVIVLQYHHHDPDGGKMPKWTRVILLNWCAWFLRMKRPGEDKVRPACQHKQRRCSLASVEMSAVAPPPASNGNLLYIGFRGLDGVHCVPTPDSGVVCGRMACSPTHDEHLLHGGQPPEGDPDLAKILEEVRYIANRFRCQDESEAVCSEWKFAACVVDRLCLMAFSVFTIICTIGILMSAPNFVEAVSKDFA
The species entered for test [10] is Mus musculus. The experiment in a line: Minimum peroral effective dose for analgesic activity was determined by mouse hot plate assay. The class given is functional. The gist of the method: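 Mouse hot plate at 55 °C with 8 mice per dose. Drug in 0.9% saline was given po, 10 mL/kg, 30 min before testing, over a range of 0.19–6.2 μmol/kg. MED is the lowest dose that increases latency to the tenth jump versus saline, with a 180 s cutoff.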
A general note: Thermal pain tests record how soon the animal reacts.

Test [11] concerns Canis familiaris. The experiment in a line: Compound was evaluated for increase in heart rate (HR) in dog at 10 nM/Kg when administered intravenously. The class given is functional, Canis lupus familiaris. An outline of the steps:
(§2)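 Male beagle dogs under pentobarbital anesthesia (35 mg/kg iv, then 5 mg/kg/h iv infusion), ventilated with room air. Blood pressure was recorded by a micromanometer catheter passed via the carotid artery into the left ventricle.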

Test [12] concerns Mus musculus. The experiment in a line: Minimum intraperitoneal effective dose for abdominal constriction in mouse. Format: functional, Abdomen. The gist of the method: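 Mice, 10 per dose group, received compound ip in 0.9% saline, 10 mL/kg, 30 min before ip phenyl-p-quinone (68 μmol/kg in 5% EtOH). Writhing was scored over a 10-min window starting 5 min after the irritant. The read-out was the reduction in the number of responders versus the saline group.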

The subject of test [13] is Canis familiaris. The experiment in a line: Compound was evaluated for increase in diastolic blood pressure (BP) in dog at 10 nM/Kg when administered intravenously. The class given is functional, Canis lupus familiaris, Artery. The gist of the method:
as §2

Test [14] deals with T2, Neuronal acetylcholine receptor subunit alpha-7. Briefly: Compound was evaluated for its ability to displace [125I]alpha-bungarotoxin (alpha-BgT) from K28 cells expressing human Nicotinic acetylcholine receptor alpha7. The class given is cell-based. The gist of the method: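 Displacement of [125I]-α-bungarotoxin from K28 cells expressing human α7 homomers. Ki values are means ± SEM, n ≥ 3.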

The species named for test [15] is Mus musculus. The experiment in a line: Compound was evaluated for the analgesic activity by mouse hotplate assay at the dose 0.1; No significant effect observed at the doses tested. The class given is functional, organism-based.

Neuronal acetylcholine receptor; alpha4/beta2, sequence (P17787 whole entry): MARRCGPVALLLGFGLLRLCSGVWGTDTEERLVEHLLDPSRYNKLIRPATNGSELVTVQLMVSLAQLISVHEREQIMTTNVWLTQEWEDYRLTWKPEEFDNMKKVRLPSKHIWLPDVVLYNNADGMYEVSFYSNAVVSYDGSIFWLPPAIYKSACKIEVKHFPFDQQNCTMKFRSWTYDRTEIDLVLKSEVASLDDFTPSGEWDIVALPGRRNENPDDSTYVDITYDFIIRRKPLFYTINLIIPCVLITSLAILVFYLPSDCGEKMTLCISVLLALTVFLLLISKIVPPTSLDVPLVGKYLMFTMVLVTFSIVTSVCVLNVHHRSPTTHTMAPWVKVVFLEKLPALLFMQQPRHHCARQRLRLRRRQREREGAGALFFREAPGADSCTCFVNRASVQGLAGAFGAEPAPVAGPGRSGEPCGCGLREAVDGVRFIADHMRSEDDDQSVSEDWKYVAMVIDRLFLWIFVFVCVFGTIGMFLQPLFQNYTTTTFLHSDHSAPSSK
Neuronal acetylcholine receptor; alpha4/beta2, sequence (P43681 whole entry): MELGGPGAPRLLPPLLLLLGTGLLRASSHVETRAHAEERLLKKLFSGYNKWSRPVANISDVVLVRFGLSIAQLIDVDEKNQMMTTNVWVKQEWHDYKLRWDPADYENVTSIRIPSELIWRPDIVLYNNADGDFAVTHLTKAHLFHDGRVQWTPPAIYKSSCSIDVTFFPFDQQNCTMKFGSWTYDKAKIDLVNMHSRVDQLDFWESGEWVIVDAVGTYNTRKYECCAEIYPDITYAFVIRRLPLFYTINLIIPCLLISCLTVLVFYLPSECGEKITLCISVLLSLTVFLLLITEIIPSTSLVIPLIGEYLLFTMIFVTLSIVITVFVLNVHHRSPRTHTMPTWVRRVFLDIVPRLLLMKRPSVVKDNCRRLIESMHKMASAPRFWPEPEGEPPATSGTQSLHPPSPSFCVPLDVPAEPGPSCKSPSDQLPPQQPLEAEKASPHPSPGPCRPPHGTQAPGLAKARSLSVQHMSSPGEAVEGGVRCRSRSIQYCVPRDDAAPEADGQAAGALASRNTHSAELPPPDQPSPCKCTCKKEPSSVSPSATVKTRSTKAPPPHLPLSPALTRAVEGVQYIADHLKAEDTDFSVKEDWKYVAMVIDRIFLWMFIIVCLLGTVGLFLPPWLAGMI

Take `c1cncc(OC[C@@H]2CCN2)c1`: the Ki was found to be 0.04 nM in [1] and 314 nM in [3]. In the test filed under Mus musculus [2], the MED result is “inactive”. Further, the EC50 in the test with K177 cell line (Homo sapiens, K177) was 700 nM; in test [5] it was 700 nM. This compound displayed an IA in [4] of 113%.
Regarding `CN1CC[C@H]1COc1ccc(Cl)nc1`, in the test filed under Mus musculus [2], the MED entry is “inactive”. The compound also had an IA in test [4] of 43%. The compound also returned an inhibition constant Ki in test [6] of 1.6 nM. Also, the half-maximal effective concentration (EC50) in test [5] was 28900 nM.
With `Clc1ccc(OCC2CCN2)cn1` (single isomer, unassigned) [TEBANICLINE], the Ki in [1] was 0.055 nM; in test [3], 10000 nM; in [6], 0.04 nM; in [14], 2060 nM. In addition, the EC50 in test [7] was 36000 nM; in [9] it was 56000 nM; with K177 cell line (k177), 270 nM; in test [5], 200 nM. The MED in the test filed under Mus musculus [8] came out at 0.62 µM/kg; in the test filed under Mus musculus [10] it was 6.2 µM/kg; in the test on Mus musculus [12], 0.19 µM/kg. The compound further registered an HR with Canis familiaris [11] of 7.8 beats min-1. The IA in test [4] stood at 116%. The compound also came in with a BP in the test on Canis familiaris [13] of 23.2 mmHg.
Take `Clc1ccc(C2CC3CCC2N3)cn1` (racemic): the MED result in the test listed under Mus musculus [15] was “inactive”. In addition, the IA in test [4] amounted to 156%.
Regarding `c1cncc(OC[C@H]2CCN2)c1`, in the test listed under Mus musculus [2], the MED entry is “inactive”. Moreover, the inhibition constant (Ki) is 384 nM in test [3] and 1270 nM in test [14]. Besides, the results for the 50% effective concentration (EC50) in [9] and in test [5] were 36000 nM and 1100 nM, respectively. Moreover, the IA in [4] came out at 116%.
In the case of `Clc1ccc(OC[C@@H]2CCCN2)cn1`, the MED entry in the test listed under Mus musculus [2] was “inactive”. The compound further displayed an IA in [4] of 104%. Further, the affinity in test [6], expressed as Ki, was 0.45 nM. The compound further showed a concentration for a half-maximal effect (EC50) in test [5] of 1190 nM.
As to `Clc1ccc(OC[C@H]2CCCN2)cn1`, the MED result in the test listed under Mus musculus [2] is “inactive”. Also, the IA in [4] was found to be 110%. In test [6], this compound registered an inhibitory constant (Ki) of 0.09 nM. In addition, it took 500 nM to reach a half-maximal effect in test [5] (EC50).

The values are drawn from ChEMBL document CHEMBL1131463, “Identification and initial structure-activity relationships of (R)-5-(2-azetidinylmethoxy)-2-chloropyridine (ABT-594), a potent, orally active, non-opiate analgesic agent acting via neuronal nicotinic acetylcholine receptors” (J Med Chem, 1998).
